Reference: ChEMBL document CHEMBL5096236, “Development of Fluorinated Peptoid-Based Histone Deacetylase (HDAC) Inhibitors for Therapy-Resistant Acute Leukemia” (J Med Chem, 2022)
Active and inactive are the calls of the source. No cut-off for these calls is given here.

Key:
Histone deacetylase 1 = Histone deacetylase 1 (Homo sapiens, UniProt Q13547); test: Inhibition of recombinant human C-terminal FLAG/His-tagged HDAC1 (1 to 482 residues) expressed in Sf9 insect cells using Z-Lys(Ac)-AMC as fluorogenic substrate incubated for 90 mins by microplate reader analysis
Chain of Histone deacetylase 1 (Q13547 whole entry, the tested form may be a part): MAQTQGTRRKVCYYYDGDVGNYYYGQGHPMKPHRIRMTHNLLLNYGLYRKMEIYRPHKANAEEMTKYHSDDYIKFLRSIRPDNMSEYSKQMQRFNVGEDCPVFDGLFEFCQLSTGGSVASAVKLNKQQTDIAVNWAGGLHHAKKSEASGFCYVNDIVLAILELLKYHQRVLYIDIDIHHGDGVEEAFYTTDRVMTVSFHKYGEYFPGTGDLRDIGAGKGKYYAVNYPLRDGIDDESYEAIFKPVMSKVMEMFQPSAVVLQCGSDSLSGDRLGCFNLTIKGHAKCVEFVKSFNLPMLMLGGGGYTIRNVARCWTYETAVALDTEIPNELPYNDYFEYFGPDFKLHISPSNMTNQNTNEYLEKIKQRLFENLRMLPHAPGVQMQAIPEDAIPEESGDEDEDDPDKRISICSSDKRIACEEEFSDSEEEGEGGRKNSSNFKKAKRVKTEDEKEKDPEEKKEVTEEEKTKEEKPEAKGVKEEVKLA

Jurkat = test: cells; format: functional, cell-based; details: Homo sapiens, 72 h
[1] = target: T1, Protein deacetylase HDAC6 (Homo sapiens, UniProt Q9UBN7); test: Inhibition of recombinant human N-terminal GST-tagged HDAC6 (1 to 1215 residues) expressed in Sf9 insect cells using Z-Lys(Ac)-AMC as fluorogenic substrate incubated for 90 mins by microplate reader analysis
T1 sequence (Q9UBN7 whole entry): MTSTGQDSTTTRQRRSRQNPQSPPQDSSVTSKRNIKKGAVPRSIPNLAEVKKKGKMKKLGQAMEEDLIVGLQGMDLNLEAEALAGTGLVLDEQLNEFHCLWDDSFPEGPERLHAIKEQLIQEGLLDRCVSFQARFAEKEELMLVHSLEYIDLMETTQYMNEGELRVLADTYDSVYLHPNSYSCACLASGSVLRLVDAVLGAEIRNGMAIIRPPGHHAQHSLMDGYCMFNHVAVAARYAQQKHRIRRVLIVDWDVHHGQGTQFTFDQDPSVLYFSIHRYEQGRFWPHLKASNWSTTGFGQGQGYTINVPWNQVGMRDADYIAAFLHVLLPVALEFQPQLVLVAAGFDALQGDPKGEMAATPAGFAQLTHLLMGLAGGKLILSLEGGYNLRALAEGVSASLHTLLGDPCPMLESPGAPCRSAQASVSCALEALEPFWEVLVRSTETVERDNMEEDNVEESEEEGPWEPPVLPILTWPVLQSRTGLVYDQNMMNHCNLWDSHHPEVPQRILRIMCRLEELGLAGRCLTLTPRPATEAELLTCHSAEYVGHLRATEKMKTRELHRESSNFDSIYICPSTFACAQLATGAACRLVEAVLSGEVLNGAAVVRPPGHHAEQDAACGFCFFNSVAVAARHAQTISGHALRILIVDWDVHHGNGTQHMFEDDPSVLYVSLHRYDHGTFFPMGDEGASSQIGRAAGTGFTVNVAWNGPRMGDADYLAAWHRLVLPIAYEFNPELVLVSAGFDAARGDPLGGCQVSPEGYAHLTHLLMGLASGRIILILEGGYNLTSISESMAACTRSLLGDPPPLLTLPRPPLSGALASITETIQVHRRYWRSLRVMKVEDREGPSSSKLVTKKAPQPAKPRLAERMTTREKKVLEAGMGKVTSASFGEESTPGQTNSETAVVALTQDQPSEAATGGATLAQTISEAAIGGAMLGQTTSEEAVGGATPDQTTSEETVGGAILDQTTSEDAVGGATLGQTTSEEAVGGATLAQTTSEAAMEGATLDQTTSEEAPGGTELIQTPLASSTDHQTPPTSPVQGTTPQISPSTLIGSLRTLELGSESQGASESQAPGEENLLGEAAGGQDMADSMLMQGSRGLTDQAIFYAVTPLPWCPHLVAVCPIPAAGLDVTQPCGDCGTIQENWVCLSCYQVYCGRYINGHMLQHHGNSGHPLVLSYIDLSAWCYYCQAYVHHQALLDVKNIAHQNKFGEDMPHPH

Histone deacetylase 2 = Histone deacetylase 2 (Homo sapiens, UniProt Q92769); test: Inhibition of recombinant human C-terminal FLAG-tagged HDAC2 (1 to 488 residues) expressed in Sf9 insect cells using Z-Lys(Ac)-AMC as fluorogenic substrate incubated for 90 mins by microplate reader analysis
Chain of Histone deacetylase 2 (Q92769 whole entry, the tested form may be a part): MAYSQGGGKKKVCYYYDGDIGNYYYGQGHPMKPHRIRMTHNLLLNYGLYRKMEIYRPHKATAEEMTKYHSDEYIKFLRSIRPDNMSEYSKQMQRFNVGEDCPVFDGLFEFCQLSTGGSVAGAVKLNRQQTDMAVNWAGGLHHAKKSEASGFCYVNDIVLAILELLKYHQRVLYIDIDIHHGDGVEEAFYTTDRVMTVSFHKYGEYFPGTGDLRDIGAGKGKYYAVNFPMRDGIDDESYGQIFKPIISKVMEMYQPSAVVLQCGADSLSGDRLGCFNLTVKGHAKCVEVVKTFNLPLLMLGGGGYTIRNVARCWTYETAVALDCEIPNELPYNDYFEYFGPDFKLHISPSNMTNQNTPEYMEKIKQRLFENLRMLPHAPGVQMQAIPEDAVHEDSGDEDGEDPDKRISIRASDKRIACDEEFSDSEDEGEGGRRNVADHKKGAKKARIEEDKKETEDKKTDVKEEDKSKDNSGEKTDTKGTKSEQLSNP
Procedure, shortened: (§1)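 Compound incubated with ZMAL (Z-Lys(Ac)-AMC; 21.43 μM solution) and enzyme at 37 °C for 90 min. Trypsin (0.4 mg/mL) added, 30 min at 37 °C. […] Duplicates, ≥2 independent experiments. SI = IC50 (HDAC2 or 3)/IC50 (HDAC6).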

[2] = target: Histone deacetylase 3/Nuclear receptor corepressor 2 (HDAC3/NCoR2) (Homo sapiens, UniProt O15379); test: Inhibition of C-terminal His-tagged recombinant human HDAC3 (1 to 428 residues)/N-terminal GST-tagged recombinant human NCoR2 (395 to 489 residues) co-expressed in Sf9 cells using Z-Lys(Ac)-AMC as fluorogenic substrate incubated for 90 mins by microplate reader analysis; procedure, shortened: as §1
Chain of Histone deacetylase 3/Nuclear receptor corepressor 2 (HDAC3/NCoR2) (O15379 whole entry, the tested form may be a part): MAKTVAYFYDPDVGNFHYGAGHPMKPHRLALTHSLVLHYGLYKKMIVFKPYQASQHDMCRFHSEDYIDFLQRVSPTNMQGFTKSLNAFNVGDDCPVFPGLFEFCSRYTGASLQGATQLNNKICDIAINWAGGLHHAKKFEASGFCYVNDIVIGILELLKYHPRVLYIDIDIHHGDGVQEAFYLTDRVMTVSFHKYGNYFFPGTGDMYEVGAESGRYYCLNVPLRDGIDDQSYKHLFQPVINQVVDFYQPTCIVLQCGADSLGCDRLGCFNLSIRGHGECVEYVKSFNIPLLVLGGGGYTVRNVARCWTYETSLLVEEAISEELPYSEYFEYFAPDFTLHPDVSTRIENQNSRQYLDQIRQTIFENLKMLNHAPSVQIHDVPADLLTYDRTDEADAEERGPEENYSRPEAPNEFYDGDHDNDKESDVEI
Chain of Histone deacetylase 3/Nuclear receptor corepressor 2 (HDAC3/NCoR2) (Q9Y618 whole entry, further chain, the tested form may be a part): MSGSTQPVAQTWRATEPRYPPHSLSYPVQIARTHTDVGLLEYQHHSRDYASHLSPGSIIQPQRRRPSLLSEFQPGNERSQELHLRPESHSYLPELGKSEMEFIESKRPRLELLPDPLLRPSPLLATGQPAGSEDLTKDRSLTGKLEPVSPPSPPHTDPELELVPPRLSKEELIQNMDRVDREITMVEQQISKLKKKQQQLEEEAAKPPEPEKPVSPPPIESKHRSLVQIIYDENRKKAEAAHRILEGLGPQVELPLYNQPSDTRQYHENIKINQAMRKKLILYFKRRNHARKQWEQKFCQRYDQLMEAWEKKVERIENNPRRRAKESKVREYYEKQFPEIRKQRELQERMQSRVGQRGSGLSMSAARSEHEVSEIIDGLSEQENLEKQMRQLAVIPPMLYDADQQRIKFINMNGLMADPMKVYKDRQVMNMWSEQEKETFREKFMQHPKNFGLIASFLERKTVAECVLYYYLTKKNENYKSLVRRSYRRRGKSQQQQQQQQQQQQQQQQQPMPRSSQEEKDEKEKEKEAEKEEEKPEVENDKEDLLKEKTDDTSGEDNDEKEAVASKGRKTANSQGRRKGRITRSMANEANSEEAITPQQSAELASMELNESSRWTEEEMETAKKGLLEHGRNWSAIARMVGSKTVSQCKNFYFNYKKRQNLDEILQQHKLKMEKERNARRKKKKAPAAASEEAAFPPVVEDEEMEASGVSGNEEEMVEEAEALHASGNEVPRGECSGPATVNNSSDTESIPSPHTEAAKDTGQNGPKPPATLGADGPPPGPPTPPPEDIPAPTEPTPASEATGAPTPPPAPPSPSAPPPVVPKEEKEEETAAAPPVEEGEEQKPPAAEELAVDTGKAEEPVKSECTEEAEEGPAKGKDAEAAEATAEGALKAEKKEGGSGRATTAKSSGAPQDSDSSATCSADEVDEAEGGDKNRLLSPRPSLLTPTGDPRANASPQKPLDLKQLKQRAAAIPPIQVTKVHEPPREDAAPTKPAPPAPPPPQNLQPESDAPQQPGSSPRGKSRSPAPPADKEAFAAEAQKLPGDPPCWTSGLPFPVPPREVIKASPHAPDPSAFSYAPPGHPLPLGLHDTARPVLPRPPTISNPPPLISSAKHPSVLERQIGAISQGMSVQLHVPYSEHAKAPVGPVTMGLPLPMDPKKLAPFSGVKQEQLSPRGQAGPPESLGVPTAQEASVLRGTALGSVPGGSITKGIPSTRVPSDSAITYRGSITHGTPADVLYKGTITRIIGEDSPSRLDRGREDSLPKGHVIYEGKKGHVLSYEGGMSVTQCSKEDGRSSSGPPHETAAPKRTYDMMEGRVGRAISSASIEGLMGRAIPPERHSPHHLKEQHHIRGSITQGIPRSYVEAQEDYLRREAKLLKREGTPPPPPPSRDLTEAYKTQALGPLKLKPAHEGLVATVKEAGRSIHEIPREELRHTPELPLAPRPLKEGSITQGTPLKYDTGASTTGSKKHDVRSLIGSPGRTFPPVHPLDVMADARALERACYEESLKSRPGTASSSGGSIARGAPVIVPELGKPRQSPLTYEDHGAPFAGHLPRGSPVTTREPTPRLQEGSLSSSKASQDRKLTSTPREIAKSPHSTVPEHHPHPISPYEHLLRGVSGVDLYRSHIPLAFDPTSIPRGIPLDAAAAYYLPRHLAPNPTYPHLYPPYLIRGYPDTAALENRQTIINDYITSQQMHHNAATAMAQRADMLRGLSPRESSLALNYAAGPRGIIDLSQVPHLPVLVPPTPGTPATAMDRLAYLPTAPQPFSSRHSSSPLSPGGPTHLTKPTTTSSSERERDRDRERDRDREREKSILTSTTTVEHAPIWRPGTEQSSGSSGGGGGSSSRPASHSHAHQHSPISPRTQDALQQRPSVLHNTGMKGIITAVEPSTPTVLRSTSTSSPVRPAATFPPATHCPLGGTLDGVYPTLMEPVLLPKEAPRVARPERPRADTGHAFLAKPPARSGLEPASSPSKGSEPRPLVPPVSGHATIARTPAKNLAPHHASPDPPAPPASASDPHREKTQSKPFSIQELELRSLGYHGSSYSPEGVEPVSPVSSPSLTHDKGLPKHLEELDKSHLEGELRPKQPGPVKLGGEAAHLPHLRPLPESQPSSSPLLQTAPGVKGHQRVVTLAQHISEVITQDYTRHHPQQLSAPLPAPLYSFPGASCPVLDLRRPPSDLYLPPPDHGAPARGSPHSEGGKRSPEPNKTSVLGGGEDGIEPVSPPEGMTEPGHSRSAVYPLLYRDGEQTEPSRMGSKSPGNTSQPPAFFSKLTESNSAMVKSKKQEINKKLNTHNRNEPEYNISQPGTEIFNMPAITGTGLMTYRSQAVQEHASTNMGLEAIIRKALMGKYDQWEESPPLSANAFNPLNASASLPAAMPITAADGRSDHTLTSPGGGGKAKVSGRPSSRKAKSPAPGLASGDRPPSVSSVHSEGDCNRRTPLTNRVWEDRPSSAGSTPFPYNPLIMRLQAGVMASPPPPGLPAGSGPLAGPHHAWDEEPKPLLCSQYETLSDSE

HL-60 [3] = test: Synergistic cytotoxicity against human HL-60 cells assessed as increase in synergy score at 0.1 to 2 uM incubated for 72 hrs in presence of DNA methyltransferase inhibitor, decitabine by CellTiter-Glo luminescent assay; format: functional, cell-based; details: dose 0.1-2 µM
Procedure, shortened: (§2)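 AML cells treated 72 h in an 8×8 dose matrix: compound 0.1–2 μM and decitabine 0.25–10 μM, logarithmically spaced. Viability by CellTiter-Glo luminescence. Synergy scored with the ZIP model in SynergyFinder.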

[4] = target: T2, Histone deacetylase (Homo sapiens) (UniProt Q13547+O15379+Q9UBN7+Q92769+Q9UQL6+Q8WUI4+Q9BY41+Q96DB2+P56524+Q9UKV0+Q969S8); test: Inhibition of HDAC in human HL-60 cells assessed as increase in Ac-H3 levels incubated for 24 hrs by immunoblot analysis; format: cell-based; details: dose lower […], dose upper 296.0 nM, DDE = dose-dependent effect
HL-60 [5] = test: Induction of apoptosis in human HL-60 cells assessed as increase in total apoptotic cells at 1 to 5 uM incubated for 48 hrs by annexin V and propidium iodide staining based flow cytometry analysis; format: functional, cell-based; details: dose 1-5 µM
Procedure, shortened: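 HL60 cells (RPMI 1640 GlutaMax, 10-20% FCS, 37°C, 5% CO₂) exposed to compound or control at 1 or 5 μM for 48 h, then stained with annexin V and propidium iodide and analysed by flow cytometry; n=3.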

[6] = target: T2, Histone deacetylase (Homo sapiens); test: Inhibition of HDAC in human HL-60 cells assessed as increase in alpha tubulin acetylation incubated for 24 hrs by immunoblot analysis; format: cell-based; details: dose lower […], dose upper 296.0 nM, DDE = dose-dependent effect
[7] = target: T2, Histone deacetylase (Homo sapiens); test: Inhibition of HDAC in human HL-60 cells assessed as increase in Ac-H3 levels at 0.15 uM incubated for 24 hrs in presence of DNA methyltransferase inhibitor, decitabine by immunoblot analysis; format: cell-based
Procedure, shortened: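 HL60 cells treated for 24 h with compound alone or combined with decitabine at indicated concentrations. Acetylated H3 detected by immunoblotting.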

MOLM-13 = test: Synergistic cytotoxicity against human MOLM-13 cells assessed as increase in synergy score at 0.1 to 2 uM incubated for 72 hrs in presence of […] inhibitor, decitabine by CellTiter-Glo luminescent assay; format: functional, cell-based; details: dose 0.1-2 µM; procedure, shortened: as §2
HAL-01 = test: cells; format: functional, cell-based; details: Homo sapiens, HAL-01, 72 h
HL-60 [8] = test: cells; format: functional, cell-based; details: Homo sapiens, HL-60, 72 h
Histone deacetylase 4 = Histone deacetylase 4 (Homo sapiens, UniProt P56524); test: Inhibition of recombinant human N-terminal GST-tagged/C-terminal His-tagged HDAC4 (627 to 1084 residues) expressed in baculovirus infected Sf9 insect cells using Boc-Lys (trifluoroacetyl)-AMC as substrate incubated for 90 mins by microplate reader analysis
Chain of Histone deacetylase 4 (P56524 whole entry, the tested form may be a part): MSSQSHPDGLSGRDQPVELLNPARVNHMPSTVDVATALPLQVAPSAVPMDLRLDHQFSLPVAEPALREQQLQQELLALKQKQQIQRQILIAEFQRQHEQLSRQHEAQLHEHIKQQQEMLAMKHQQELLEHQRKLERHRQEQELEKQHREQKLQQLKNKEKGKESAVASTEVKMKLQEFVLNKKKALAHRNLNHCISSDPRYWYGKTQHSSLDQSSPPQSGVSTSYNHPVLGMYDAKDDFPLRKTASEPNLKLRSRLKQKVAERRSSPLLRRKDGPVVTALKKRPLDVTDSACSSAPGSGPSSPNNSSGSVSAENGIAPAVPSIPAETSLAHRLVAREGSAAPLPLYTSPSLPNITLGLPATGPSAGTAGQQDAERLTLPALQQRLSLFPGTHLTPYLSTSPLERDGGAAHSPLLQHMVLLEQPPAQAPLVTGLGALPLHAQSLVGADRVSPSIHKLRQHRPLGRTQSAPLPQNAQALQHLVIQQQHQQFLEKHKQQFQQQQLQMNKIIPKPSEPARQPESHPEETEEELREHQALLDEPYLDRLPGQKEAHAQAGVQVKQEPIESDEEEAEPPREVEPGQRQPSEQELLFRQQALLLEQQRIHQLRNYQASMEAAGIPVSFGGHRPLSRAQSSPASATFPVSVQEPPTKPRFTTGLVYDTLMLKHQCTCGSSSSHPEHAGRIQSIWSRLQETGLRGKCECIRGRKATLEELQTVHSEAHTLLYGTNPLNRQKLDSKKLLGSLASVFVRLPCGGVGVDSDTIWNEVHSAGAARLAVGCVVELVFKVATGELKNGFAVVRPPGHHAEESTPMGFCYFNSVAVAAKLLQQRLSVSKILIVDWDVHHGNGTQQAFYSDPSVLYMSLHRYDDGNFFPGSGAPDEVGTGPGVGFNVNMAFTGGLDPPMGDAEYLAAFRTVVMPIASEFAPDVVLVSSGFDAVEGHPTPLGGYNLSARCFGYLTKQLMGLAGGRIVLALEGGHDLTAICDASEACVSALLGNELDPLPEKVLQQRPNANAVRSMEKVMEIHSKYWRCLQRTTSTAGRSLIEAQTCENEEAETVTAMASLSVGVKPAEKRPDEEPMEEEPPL
Procedure, shortened: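 HDAC4 enzyme in Tris-HCl pH 8.0 buffer with NaCl, KCl, MgCl₂ and 0.1 mg/mL BSA, max. 1% DMSO. Trypsin (1.0 mg/mL) added, 30 min. Three-parameter log(inhibitor) fit. Duplicates, ≥2 experiments, mean ± SD. SI = IC50 HDAC4/IC50 HDAC6.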

[9] = target: T2, Histone deacetylase (Homo sapiens); test: Inhibition of HDAC in human HL-60 cells assessed as increase in alpha tubulin acetylation at 6 to 36 uM incubated for 24 hrs by immunoblot analysis; format: cell-based; details: dose 6-36 µM

Structure (SMILES)	IC50 (Histone deacetylase 1)	IC50 [1]	IC50 (HAL-01)	other results
O=C(CN(Cc1ccc(C(=O)NO)cc1F)C(=O)c1ccccc1C(F)(F)F)NC1CCCCC1	1450 nM	–	–	IC50 (Jurkat): > 25000 nM
Cc1ccccc1C(=O)N(CC(=O)NC(C)(C)C)Cc1ccc(C(=O)NO)cc1	–	–	–	IC50 (Histone deacetylase 1; sf9): 2410 nM; IC50 ([1]; sf9): 51 nM
O=C(CN(Cc1ccc(C(=O)NO)cc1F)C(=O)c1ccccc1F)NC1CCCCC1	–	18 nM	–	–
CC(C)(C)NC(=O)CN(Cc1ccc(C(=O)NO)cc1F)C(=O)c1ccccc1F	1180 nM	26 nM	–	–
Cc1ccccc1C(=O)N(CC(=O)NC(C)(C)C)Cc1ccc(C(=O)NO)cc1F	1750 nM	27 nM	–	–
CN(C)c1ccc(C(=O)N(CC(=O)NCc2ccccc2)Cc2ccc(C(=O)NO)cc2F)cc1	13 nM	–	375 nM	IC50 (Histone deacetylase 2): 14 nM; IC50 (Histone deacetylase 2; record 2): 14 nM; IC50 [2]: 21 nM; Activity (HL-60 [3]): Active; inhibition [4]: Dde; Activity (HL-60 [5]): Active; inhibition [6]: Dde; inhibition [7]: Active; Activity (MOLM-13): Active; IC50 (HL-60 [8]): 218 nM; IC50 (Jurkat): 285 nM
COc1ccccc1C(=O)N(CC(=O)NC1CCCCC1)Cc1ccc(C(=O)NO)cc1F	1500 nM	20 nM	> 25000 nM	–
Cc1cc(C)cc(C(=O)N(CC(=O)NC2CCCCC2)Cc2ccc(C(=O)NO)cc2)c1	249 nM	40 nM	–	–
Cc1cc(C)cc(C(=O)N(CC(=O)NC2CCCCC2)Cc2ccc(C(=O)NO)cc2F)c1	–	20 nM	–	–
CN(C)c1ccc(C(=O)N(CC(=O)NC2CCCCC2)Cc2ccc(C(=O)NO)cc2F)cc1	66 nM	16 nM	–	–
CC(C)(C)NC(=O)CN(Cc1ccc(C(=O)NO)cc1F)C(=O)c1ccccc1C(F)(F)F	2330 nM	27 nM	> 25000 nM	IC50 (Jurkat): > 25000 nM
COc1ccccc1C(=O)N(CC(=O)NC(C)(C)C)Cc1ccc(C(=O)NO)cc1F	1750 nM	17 nM	> 25000 nM	–
CC(C)c1ccccc1C(=O)N(CC(=O)NC(C)(C)C)Cc1ccc(C(=O)NO)cc1F	8010 nM	–	> 25000 nM	IC50 (Histone deacetylase 2): 4480 nM; IC50 [2]: 8350 nM; Activity (HL-60 [5]): Active; IC50 (Histone deacetylase 4): > 10000 nM; inhibition [9]: Active; IC50 (Jurkat): > 25000 nM
COc1ccccc1C(=O)N(CC(=O)NC(C)(C)C)Cc1ccc(C(=O)NO)cc1	–	–	–	IC50 (Histone deacetylase 1; sf9): 3110 nM; IC50 ([1]; sf9): 38 nM
Cc1cc(C)cc(C(=O)N(CC(=O)NCc2ccccc2)Cc2ccc(C(=O)NO)cc2F)c1	77 nM	13 nM	2750 nM	IC50 (HL-60 [8]): 9150 nM; IC50 (Jurkat): 6230 nM

The next lines start with results.

IC50 (Histone deacetylase 1)	IC50 [1]	IC50 (HAL-01)	Structure (SMILES)	other results
573 nM	24 nM	–	Cc1cc(C)cc(C(=O)N(CC(=O)NC(C)(C)C)Cc2ccc(C(=O)NO)cc2F)c1	–
3470 nM	21 nM	–	CC(C)(C)NC(=O)CN(Cc1ccc(C(=O)NO)cc1F)C(=O)c1ccccc1Cl	–
5 nM	11 nM	–	CN(C)c1ccc(C(=O)N(CC(=O)NCc2ccccc2)Cc2ccc(C(=O)NO)cc2)cc1	–
938 nM	18 nM	–	Cc1ccccc1C(=O)N(CC(=O)NC1CCCCC1)Cc1ccc(C(=O)NO)cc1F	–
–	–	13900 nM	O=C(NO)c1ccc(CC(=O)N(CCO)c2ccccc2)cc1	IC50 (HL-60 [8]): 11300 nM; IC50 (Jurkat): 16100 nM
158 nM	20 nM	–	CN(C)c1ccc(C(=O)N(CC(=O)NC(C)(C)C)Cc2ccc(C(=O)NO)cc2F)cc1	–
